An excerpt weighted towards active compounds, which were near 2.4% of everything screened.
PAD4 inh: blocks human protein arginine deiminase 4; AID 485272; actives 0.41% (n = 330,000); inhibition, % at 6.36 µM; recombinant PAD4, RCA probe fluorescence polarization; Q9UM07;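 active = percent inhibition above a cutoff equal to the mean of all tested compounds plus 3 SD, cut at about 15% in these data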;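 also: 0% = PAD4 with RCA probe and DMSO and 100% = probe without PAD4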
Apaf1 inhib: inhibitors of human Apaf-1 apoptosome; O14727; reconstituted apoptosome caspase-3 activity, DEVD-Rh110 fluorescence; inhibition, % at 20 µM; actives 0.71% (n = 330,000); AID 489030; active = inhibition of at least 40% at 20 µM;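 also: plate controls were DMSO wells for no effect and DEVD-CHO caspase inhibitor wells for full effect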
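System: reconstituted apoptosome with Apaf-1, cytochrome c, caspase-9, procaspase-3, dATP; Signal: Rh110 fluorescence intensity; Schedule: 30 min compound preincubation, 50 min activation, room temperature; Reagent: cytochrome c trigger plus (Z-DEVD)2-Rh110 caspase-3 substrate.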
GSTO1 inh: blocks human GSTO1 in RBBP9 counter-screen. recombinant GSTO1, activity-based probe fluorescence polarization. P78417. actives 1.1% (n = 300,000). inhibition, % at 5.96 µM. AID 1974;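 active = inhibition above the campaign mean inhibition plus 3 SD, cut at about 35% in these data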;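 also: 0% = GSTO1-1 with DMSO and 100% = wells lacking GSTO1-1 enzyme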
TDP2 inh: TDP2 (human) inhibition, absorbance primary screen. AID 720702. inhibition, % at 12.8 µM. recombinant TDP2, T5PNP hydrolysis, p-nitrophenol absorbance 415 nm. actives 0.34% (n = 370,000). O95551;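 active = inhibition above the mean of all tested compounds plus 3 SD, set per campaign, cut at about 25% in these data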;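 also: 0% = DMSO with enzyme and 100% = buffer with substrate but no TDP2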
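System – recombinant human TDP2 · Amount – 120 nM TDP2 per well · Buffer or medium – Mg2+-containing Tris-HCl buffer, pH 7.5 · Reagent – T5PNP substrate, 5 mM · Dosing – 12.8 µM single point, 1% DMSO · Incubation – 2 h at 37 °C · Measured by – epi absorbance · Read-out basis – percent inhibition · Benchmarks – high control without enzyme, low control DMSO plus TDP2 · Repeats – singlicate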
TCR-CD3 inh: blocks the human TCR-CD3 interaction; actives 0.37% (n = 360,000); inhibition, % at 9.4 µM; TAMRA-labeled TCR probe fluorescence, biochemical; in the data active = inhibition above about 19%;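 also: recombinant mutant TCR 2C K166C tagged with TAMRA read by polarization; 0% = receptor in buffer alone and 100% = receptor with positive control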
SIAE primary: inhibitors of human sialic acid acetylesterase SIAE. AID 1053197. SIAE FP-Rh probe binding, fluorescence polarization. inhibition, % at 9.66 µM. actives 0.69% (n = 370,000). Q9HAT2;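 active = inhibition above a cutoff: mean of compounds within the control limits plus 3 SD of those, cut at about 17% in these data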;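 also: 0% = plate median of compound wells and 100% = probe without SIAE protein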
Target sequence (Q9HAT2 whole entry, looked up): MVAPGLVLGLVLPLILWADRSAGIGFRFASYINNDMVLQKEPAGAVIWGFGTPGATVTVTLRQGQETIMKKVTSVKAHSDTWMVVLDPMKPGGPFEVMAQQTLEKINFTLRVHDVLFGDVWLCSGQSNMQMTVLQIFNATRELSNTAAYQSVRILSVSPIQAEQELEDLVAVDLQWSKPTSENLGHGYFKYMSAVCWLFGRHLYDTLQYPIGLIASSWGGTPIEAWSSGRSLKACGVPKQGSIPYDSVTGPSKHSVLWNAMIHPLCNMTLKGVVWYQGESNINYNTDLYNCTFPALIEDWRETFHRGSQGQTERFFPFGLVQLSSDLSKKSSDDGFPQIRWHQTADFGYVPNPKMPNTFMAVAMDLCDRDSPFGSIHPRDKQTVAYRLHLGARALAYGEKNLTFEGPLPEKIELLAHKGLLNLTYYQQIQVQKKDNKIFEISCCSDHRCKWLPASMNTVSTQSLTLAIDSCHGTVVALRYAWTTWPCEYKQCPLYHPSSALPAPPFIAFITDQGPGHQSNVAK
Apaf-1 inh conf: Apaf-1 inhibition, single-dose confirmed; shares compounds with Apaf1 inhib; reconstituted apoptosome, caspase-3 DEVD-Rh110 fluorescence; inhibition, % at 20 µM; actives 25% (n = 1,800); AID 504614;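 active = mean inhibition of at least 40% at 20 µM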;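 also: plate controls were DMSO wells for no effect and DEVD-CHO caspase inhibitor control wells for full effect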
Rh110 quench: Rh110 signal interference in Apaf-1 inhibitor counter-screen; shares compounds with Apaf1 inhib; Rh110 fluorescence interference, quenched caspase reaction; activation (fluorescence interference), % at 20 µM; 1,800 tested, under 10 active;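 active = signal rise of 40% or more at 20 µM, treated as a fluorescence artifact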
Apaf1 inh interf: counter-screen for Apaf-1 inhibitors: fluorescence interference, dose response | shares compounds with Apaf1 inhib | fluorescence interference counterscreen, Apaf-1 assay format | IC50, µM | 460 tested, under 10 active; call rule not given here
* hit, by the source's call; · = not tested or not shown.

SMILES	PAD4 inh	Apaf1 inhib	GSTO1 inh	TDP2 inh	TCR-CD3 inh	SIAE primary	Apaf-1 inh conf	Rh110 quench	others
COc1ccc(NC(=O)c2cc(-c3ccc(OC)c(OC)c3)on2)cc1OC	2	-22	3	-17	0	6	·	·
CCN(CC(=O)Nc1cc(Cl)ccc1C)C(=O)C1CC1	-2	-8	·	-23	7	-10	·	·
O=C1CC(=Nc2ccccc2)NN1c1ccccc1	-2	66*	20	4	-6	4	19	8
O=C(Nc1ccc(S(=O)(=O)Nc2ncccn2)cc1)c1ccccc1Cl	-6	-7	1	10	0	-2	·	·
O=C(NCCC(=O)N1CCN(c2cccc(Cl)c2)CC1)c1ccc(Br)cc1	4	44*	·	-3	-4	-4	36	13
Cc1c(NC(=O)C2CCN(S(=O)(=O)c3ccccc3)CC2)c(=O)n(-c2ccccc2)n1C	1	2	8	-7	5	3	·	·
CCC(CO)Oc1cc(NCc2ccncc2)c2ncn(C(C)C)c2c1 (stereo not drawn)	-5	41*	·	10	1	-1	17	-393
NS(=O)(=O)c1cccc(NC(=O)CSc2nc3ccccc3c(=O)n2Cc2ccco2)c1	-4	18	·	-7	-14	-1	·	·
NC1=NC[C@H](Cc2ccc(O)cc2)N1CCC12CC3CC(CC(C3)C1)C2	4	49*	2	-8	-5	-2	12	5
CCCC(=O)N(Cc1cc(=O)[nH]c2ccccc12)c1ccccc1	4	9	-6	-9	-7	-8	·	·
CN1CCN(CC(=O)N2CCn3c4c(c5cc(C6CCCCC6)ccc53)CCCC42)CC1 (stereo not drawn)	-1	58*	5	·	·	·	37	7
Cc1ccc(-c2nnc(CSc3nnc(COc4cccc5ccccc45)n3-c3ccccc3)o2)cc1	0	44*	-11	1	3	-13	47*	-3	Apaf1 inh interf=>100
CC(C)N(C(=O)[C@H]1C[C@H](CC(=O)NCCCN(C)C)C(=O)N2CCc3c([nH]c4cc(-c5ccco5)ccc34)[C@]12C)C(C)C	3	52*	·	-2	-2	2	4	2
Nc1c(C(=O)NCC2CCCO2)c2nc3ccccc3nc2n1-c1ccccc1 (stereo not drawn)	-6	60*	3	-11	5	-1	27	9
CC(C)CNc1ncnc2c1ncn2[C@H]1CN(Cc2ccc3c(c2)OCO3)C[C@@H](CO)O1	·	·	·	7	5	-4	·	·
CC(=NC1CC1)c1c(-c2ccccc2)[nH]n(-c2nc3ccccc3s2)c1=O	5	2	-1	-6	-5	-14	·	·
O=C(COc1ccc2c3c(c(=O)oc2c1)CCC3)N1CCN(c2ccc(F)cc2)CC1	-4	42*	2	-3	-3	-8	11	3
NC1(C#Cc2ccc3c(=O)c4ccccc4sc3c2)CCCCC1	-2	60*	·	1	-1	-17	23	1
CN(Cc1ccc(F)cc1)C(=O)CNC(=O)c1cccs1	-6	56*	·	-4	3	0	41*	4	Apaf1 inh interf=>100
CC(C)NC(=S)N=Nc1c(O)[nH]c2ccc([N+](=O)[O-])cc12	-4	-17	33	-10	5	4	·	·
Fc1cccc(CCN2CCNC[C@H]2Cc2cccc3ccccc23)c1	3	43*	-2	-29	-6	-2	8	2
O=[N+]([O-])c1ccc(N2CCCCC2)nc1N1CCCCC1	-2	11	7	-4	-6	-2	·	·
O=C(N/N=C/c1cn[nH]c1-c1ccc(F)cc1)c1ccncc1	-3	3	4	-6	-4	4	·	·
N#Cc1c(N2CCCCC2)nc(N)c2c(N)nc3c(c12)CC(c1ccccc1)O3 (stereo not drawn)	-4	42*	9	5	-5	4	12	3
NCCN1CCN(S(=O)(=O)c2ccc([N+](=O)[O-])cc2)C=C1c1ccc(Cl)cc1	-2	43*	·	2	4	1	17	-1
SMILES	PAD4 inh	Apaf1 inhib	GSTO1 inh	TDP2 inh	TCR-CD3 inh	SIAE primary	Apaf-1 inh conf	Rh110 quench	others
C#CCOCCOCCOCCNc1nc(N2CCN(C(=O)CCCCCCCCCCNC(=O)Cn3cc(CCCCCN)nn3)CC2)nc(N2CCN(C(=O)CCCCCCCCCCNC(=O)[C@@H]([C@H](C)O)n3cc(C)nn3)CC2)n1	1	49*	-4	·	·	·	40*	18	Apaf1 inh interf=>100
CCC/C(=C1/c2ccccc2C(=O)N1c1ccccc1)c1cnc(OC)nc1	-5	41*	·	0	3	3	24	2
CC1(C)CC(NC(=O)c2ccccc2)CC(C)(C)N1	-2	-5	-3	-2	1	0	·	·
Cc1ccc(-c2cc3c(nn2)-c2ccccc2C3=O)cc1	-9	27	17	10	11	-3	·	·
CN(C)S(=O)(=O)c1cccc(NC(=O)COC(=O)/C=C/c2ccco2)c1	1	95*	0	3	4	2	6	1
O=C(O)C1Nc2c(Cl)cc(Cl)cc2C2C=CCC12 (stereo not drawn)	-4	·	34	·	·	·	·	·
CCC(C)NC(=O)C1CCN(S(=O)(=O)c2cccs2)CC1 (stereo not drawn)	2	15	1	-5	2	-10	·	·
CN(C)/C=C(\C(=O)c1ccccc1)c1nnnn1-c1ccc(F)cc1	-3	-15	-12	6	-6	-5	·	·
